{"source": "ChEMBL document CHEMBL4513216", "about": "“Probing the Open Global Health Chemical Diversity Library for Multistage-Active Starting Points for Next-Generation Antimalarials” (ACS Infect Dis, 2020)"}
{"assay": "Toxicity liver stage against HepG2, at 10uM", "type": "cell-based", "set-up": "test concentration 10 uM, cell line HepG2-A16-CD81EGFP", "settings": "human, HepG2-A16-CD81EGFP cells; read-out: INHIBITION", "in_short": "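Uninfected HepG2-A16-CD81EGFP cells, 3 × 10^3 per well, 1536-well, plated on prespotted compound at 10 μM final, parasite-free screening media added to match infected plates; puromycin 10 μM positive, DMSO 0.5% negative; run in parallel with 48 h PbLuc assay at 37 °C, 5% CO2; viability by CellTiter-Glo luminescence, normalized to controls.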", "units": {"cytotoxicity at 10 µM": "%"}}
{"smiles": "COCCO[C@H]1COCCN(C2CCN(C)CC2)C1", "cytotoxicity at 10 µM": 3.08}
{"smiles": "Cc1cc(O)cc2c(=O)oc(CC(C)O)cc12", "note": "(stereo unspecified)", "cytotoxicity at 10 µM": 0.346}
{"smiles": "CC(=O)CSc1nc2c(cnn2CCO)c(=O)[nH]1", "cytotoxicity at 10 µM": -2.22}
{"smiles": "CCCc1cc(=O)[nH]c2nnc(SCC(=O)NCCc3ccccc3)n12", "cytotoxicity at 10 µM": 14.2}
{"smiles": "CCN1CCOCC2(CCCN(C(=O)c3cnccn3)C2)C1", "note": "(stereo unspecified)", "cytotoxicity at 10 µM": 6.21}
{"smiles": "O=C(Nc1ccccc1)C1=NOC2(CCCN(C(=O)N3CCCC3)C2)C1", "note": "(stereo unspecified)", "cytotoxicity at 10 µM": -1.66}
{"smiles": "O=C(c1cccs1)N1CCOCC2(C1)CN(c1ccccc1)C(=O)CO2", "note": "(stereo unspecified)", "cytotoxicity at 10 µM": -0.756}
{"smiles": "Cc1cnc(N2CCC3(CCN(CC4CC4)C3=O)CC2)nc1", "cytotoxicity at 10 µM": 6.17}
{"smiles": "CCS(=O)(=O)N1C[C@@H](C(=O)NC(C)C)[C@@]2(Cc3ccccc3C(=O)N2)C1", "cytotoxicity at 10 µM": 1.11}
{"smiles": "CNc1ncc(C(=O)N2CCOC(C(=O)Nc3ccccc3)C2)cn1", "note": "(stereo unspecified)", "cytotoxicity at 10 µM": -4.35}
{"smiles": "O=C(O)c1cncc(Cc2ccccc2F)c1", "cytotoxicity at 10 µM": 0.812}
{"smiles": "NCc1cccc(-c2cccnc2C(=O)NCCN2CCCC2)c1", "cytotoxicity at 10 µM": -6.9}
{"smiles": "Cc1ccccc1CC(=O)N1C[C@@H](O)[C@H](N2CCOCC2)C1", "cytotoxicity at 10 µM": -4.05}
{"smiles": "COCCN(C(=O)c1ccsc1)c1ccc(C#N)cc1", "cytotoxicity at 10 µM": 4.19}
{"smiles": "CC(C)CCn1ccc(NC2CCSC2)n1", "note": "(stereo unspecified)", "cytotoxicity at 10 µM": 6.93}
{"smiles": "CC(C)(C)C(=O)NCCC(=O)NS(=O)(=O)c1cccc(C#N)c1", "cytotoxicity at 10 µM": 1.01}
{"smiles": "O=C1CC(N(C(=O)c2ccccc2Br)C2CC2)C(=O)N1", "note": "(stereo unspecified)", "cytotoxicity at 10 µM": 10.3}
{"smiles": "CC(C)(C)n1ncc2c1CCCC2NCc1cccc(C(N)=O)c1", "note": "(stereo unspecified)", "cytotoxicity at 10 µM": -0.25}
{"smiles": "CC(C)(C)OC(=O)N1CCC(C(=O)NCc2cc3ccccc3[nH]2)C1", "note": "(stereo unspecified)", "cytotoxicity at 10 µM": 2.34}
{"smiles": "CCNC(=O)C1CCCN1S(=O)(=O)c1sc(=O)[nH]c1C", "note": "(stereo unspecified)", "cytotoxicity at 10 µM": 1.34}
{"smiles": "O=C(Nc1nncs1)N(Cc1cccc(O)c1)C1CC1", "cytotoxicity at 10 µM": 4.14}
{"smiles": "Cc1noc(C2CCN(C(C)c3nc(C4CC4)no3)CC2)n1", "note": "(stereo unspecified)", "cytotoxicity at 10 µM": 7.57}
{"smiles": "CC(C)N(CCNCc1ccc(C#N)cc1)C1CC1", "cytotoxicity at 10 µM": -2.54}
{"smiles": "COc1ccc(C)c2c1N(C(=O)c1cnc(C)s1)CCC2", "cytotoxicity at 10 µM": -1.46}
{"smiles": "CC(C)(C)S(=O)(=O)c1ccc(N2CCC(n3cccn3)CC2)cn1", "cytotoxicity at 10 µM": 22.3}
{"smiles": "CC(Nc1ccc(Oc2cccc(C#N)c2)cc1)C(=O)NC1CC1", "note": "(stereo unspecified)", "cytotoxicity at 10 µM": 6.91}
{"smiles": "Cc1c(Cl)cc(C(=O)N(CCO)Cc2nccn2C)cc1Cl", "cytotoxicity at 10 µM": 2.66}
{"smiles": "CCN(C)C(=O)c1coc(COc2ccccc2)n1", "cytotoxicity at 10 µM": 3.36}
{"smiles": "CSCCC(=O)N1CCCC(c2ncc[nH]2)C1", "note": "(stereo unspecified)", "cytotoxicity at 10 µM": -1.64}
{"smiles": "CCCn1cc(-c2cc(-c3c[nH]cn3)c(C#N)c(N)n2)c(C)n1", "cytotoxicity at 10 µM": 10.3}
{"smiles": "CCCn1nc(C)c(CNS(=O)(=O)NCc2ccccc2)c1C", "cytotoxicity at 10 µM": -5.05}
{"smiles": "CNc1cc(C)nc(-c2cc(NC)nc3[nH]ccc23)n1", "cytotoxicity at 10 µM": -3.92}
{"smiles": "c1cnnc(-c2noc(CCN3CCCO3)n2)c1", "cytotoxicity at 10 µM": -3.61}
{"smiles": "CCc1nnc2n1CCN(C(C(=O)NC1CC1)c1ccccc1)C2", "note": "(stereo unspecified)", "cytotoxicity at 10 µM": -7.07}
{"smiles": "COc1ncccc1NC(=O)c1cccc(C)n1", "cytotoxicity at 10 µM": 2.3}
{"smiles": "CC(C)OCCN1CCN(C(=O)c2cccc(CC#N)c2)CC1", "cytotoxicity at 10 µM": 0.119}
{"smiles": "COCCN1CCN(Cc2cccc(C(=O)N(C)C)c2)CC1C", "note": "(stereo unspecified)", "cytotoxicity at 10 µM": 5}
{"smiles": "Cc1cnn(CCNCc2ccccc2OCc2cccnc2)c1", "cytotoxicity at 10 µM": 3.8}
{"smiles": "Cc1cc(CN2Cc3ccccc3CC2c2nnc(C)o2)on1", "note": "(stereo unspecified)", "cytotoxicity at 10 µM": -0.962}
{"smiles": "CN(C)C(=O)Cn1c(C2CC2)c(CN2CCC(O)CC2)c2cccnc21", "cytotoxicity at 10 µM": -4.9}
{"smiles": "CO[C@H]1CCN(C2CCOCC2)C[C@@H]1Cc1ccccc1", "cytotoxicity at 10 µM": 3.11}
{"smiles": "CN(C)CCOCc1cncc2c1CCN(Cc1ccccn1)C2", "cytotoxicity at 10 µM": 2.2}
{"smiles": "Cn1cc(N2CC3(COCCN(Cc4ccccn4)C3)OCC2=O)cn1", "note": "(stereo unspecified)", "cytotoxicity at 10 µM": -79.1}
{"smiles": "Cc1ccc(CN2CCc3ncnc(-c4ccoc4)c3CC2)o1", "cytotoxicity at 10 µM": 0.968}
{"smiles": "CN1[C@H](CN2CCCC2)C[C@@H]2CN(C(=O)Cc3ccsc3)CC[C@@H]21", "cytotoxicity at 10 µM": -3.45}
{"smiles": "O=C(CC(F)(F)F)N1C[C@@H]2CC[C@H]1CN(Cc1ccccc1)C2", "cytotoxicity at 10 µM": -3.63}
